Calls of active or inactive are those of the source. The calls are words filed in the database; no cut-off is given here.
Tests used:
Leishmania amazonensis [1] = experiment: Antileishmanial activity against promastigote stage of Leishmania amazonensis MPRO/BR/1972/M1841-LV-79 assessed as parasite growth inhibition after 72 hrs by MTT assay; assay type: functional, organism-based; conditions: MPRO/BR/1972/M1841-LV-79, 72 h
Method in brief: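 Promastigotes at 1 × 10^7/mL in LIT + 10% FBS were exposed 72 h at 28 °C to ten concentrations, 0.5–100 µM (final DMSO 0.1%). Viability was read by MTT, with formazan dissolved in SDS-HCl and absorbance at 570 nm. Run in triplicate; IC50 from nonlinear regression.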

Leishmania amazonensis [2] = experiment: Antileishmanial activity against Leishmania amazonensis MPRO/BR/1972/M1841-LV-79 amastigotes infected in mouse peritoneal macrophages assessed as parasite growth inhibition after 24 hrs by Giemsa staining-based microscopic method; assay type: functional, organism-based; conditions: MPRO/BR/1972/M1841-LV-79, 24 h
Method in brief: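 Peritoneal macrophages (3 × 10^5/well on coverslips, RPMI 1640 + 10% FBS) adhered 4 h at 37 °C, 5% CO2, then infected with stationary-phase promastigotes at 5:1 for 4 h. After washing, cells were cultured 18 h, then treated 24 h with compounds or reference drugs. Cells were methanol-fixed and Giemsa-stained. Infection index = % infected macrophages × mean amastigotes per infected cell. IC50 was fitted by regression.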

[3] = Cytotoxicity against mouse peritoneal macrophages assessed as decrease in cell viability after 24 hrs by MTT assay; assay type: cell-based, Peritoneal macrophage
Method in brief: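 Peritoneal macrophages (1 × 10^5/well) in RPMI 1640 with 10% FBS, 25 mM HEPES and 2 mM L-glutamine were pre-incubated 4 h. They were then exposed to compounds for 24 h at 37 °C, 5% CO2. Viability was read by MTT; CC50 determined.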

[4] = Safety index, ratio of CC50 for mouse peritoneal macrophage to IC50 for promastigote stage of Leishmania amazonensis MPRO/BR/1972/M1841-LV-79; assay type: toxicity; conditions: read-out: Ratio CC50/IC50
[5] = Safety index, ratio of CC50 for mouse peritoneal macrophages to IC50 for Leishmania amazonensis MPRO/BR/1972/M1841-LV-79 amastigotes infected in mouse peritoneal macrophages; assay type: toxicity; conditions: read-out: Ratio CC50/IC50
Leishmania amazonensis [6] = experiment: Antileishmanial activity against promastigote stage of Leishmania amazonensis MPRO/BR/1972/M1841-LV-79 infected in Balb/c mouse assessed as reduction in parasitic load at 2 mg/kg, ip administered once daily for 15 days by limiting dilution method relative to control; assay type: functional; design: scale not given: the % may be the effect or the level left
Method in brief: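 Footpad-infected female BALB/c mice (1 × 10^7 parasites/mL promastigotes; 5 per group) were treated from six weeks post-infection. Dosing was daily ip for 15 days: 0.13 or 0.25 mg/kg/day (PBS, 0.1% DMSO), AmpB 2 mg/kg/day, or PBS vehicle. Skin-lesion parasite burden was quantified after treatment by limiting dilution and compared with untreated infected mice. Data are mean ± SD.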

Leishmania amazonensis [7] = experiment: Antileishmanial activity against Leishmania amazonensis MPRO/BR/1972/M1841-LV-79 amastigotes infected in mouse peritoneal macrophages assessed as reduction in number of intracellular amastigotes at 25 uM after 72 hrs by Giemsa staining-based microscopic method relative to control; assay type: functional; design: scale not given: the % may be the effect or the level left
Method in brief: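 Infected peritoneal macrophages were treated with 25 µM of each compound, pentamidine or AmpB for 72 h. The infection index (% infected macrophages × amastigotes per infected macrophage) was compared with untreated infected cells. Data are given as mean ± SD.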

Leishmania amazonensis [8] = experiment: Antileishmanial activity against promastigote stage of Leishmania amazonensis MPRO/BR/1972/M1841-LV-79 infected in Balb/c mouse assessed as reduction in volume of foot lesions at 2 mg/kg, ip administered once daily for 15 days measured every 5 days during compound dosing by caliper method; assay type: functional, organism-based
Method in brief: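 Infected BALB/c mice (5 per group) were dosed daily ip for 15 days, starting six weeks after footpad inoculation: 0.13 or 0.25 mg/kg/day, AmpB 2 mg/kg/day, or PBS. Foot lesion thickness was measured with a dial caliper every 5 days.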

[9] = Toxicity in Balb/c mouse infected with promastigote stage of Leishmania amazonensis MPRO/BR/1972/M1841-LV-79 assessed as change in body weight at 2 mg/kg, ip administered once daily for 15 days measured during compound dosing; assay type: organism-based; conditions: in vivo, 360 h
Leishmania amazonensis [10] = experiment: Antileishmanial activity against promastigote stage of Leishmania amazonensis MPRO/BR/1972/M1841-LV-79 infected in Balb/c mouse assessed as increase in plasma bilirubin level at 2 mg/kg, ip administered once daily for 15 days measured during compound dosing; assay type: functional, organism-based
[11] = Renal toxicity in Balb/c mouse infected with promastigote stage of Leishmania amazonensis MPRO/BR/1972/M1841-LV-79 assessed as change in plasma creatinine level at 2 mg/kg, ip administered once daily for 15 days measured post-last dose; assay type: organism-based; conditions: in vivo, 360 h
Method in brief: (§1)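 Female BALB/c mice (4 weeks old, 5 per group) were infected in the left hind footpad with 1 × 10^7 parasites/mL of infective promastigotes. After six weeks they received daily ip doses for 15 days: 0.13 or 0.25 mg/kg/day (from DMSO stock in PBS, 0.1% DMSO), AmpB 2 mg/kg/day in sterile water, or PBS. Controls were untreated infected and uninfected mice. At end of treatment, plasma bilirubin, AST, ALT, ALP, urea and creatinine were measured with commercial kits.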

[12] = Renal toxicity in Balb/c mouse infected with promastigote stage of Leishmania amazonensis MPRO/BR/1972/M1841-LV-79 assessed as change in plasma urea level at 2 mg/kg, ip administered once daily for 15 days measured post-last dose; assay type: organism-based; conditions: in vivo, 360 h; method in brief: as §1
Leishmania amazonensis [13] = experiment: Antileishmanial activity against promastigote stage of Leishmania amazonensis MPRO/BR/1972/M1841-LV-79 infected in Balb/c mouse assessed as decrease in plasma alkaline phosphatase level at 2 mg/kg, ip administered once daily for 15 days measured post-last dose; assay type: organism-based; conditions: in vivo, 360 h; method in brief: as §1
Leishmania amazonensis [14] = experiment: Antileishmanial activity against promastigote stage of Leishmania amazonensis MPRO/BR/1972/M1841-LV-79 infected in Balb/c mouse assessed as decrease in plasma aspartate aminotransferase level at 2 mg/kg, ip administered once daily for 15 days measured post-last dose; assay type: functional, organism-based; method in brief: as §1
Leishmania amazonensis [15] = experiment: Antileishmanial activity against promastigote stage of Leishmania amazonensis MPRO/BR/1972/M1841-LV-79 infected in Balb/c mouse assessed as decrease in plasma alanine aminotransferase level at 2 mg/kg, ip administered once daily for 15 days measured post-last dose; assay type: functional, organism-based; method in brief: as §1

Activity (Leishmania amazonensis [13]): Active
Compound: C[C@@H]1[C@H](O)[C@@H](C)/C=C/C=C/C=C/C=C/C=C/C=C/C=C/[C@H](O[C@@H]2O[C@H](C)[C@@H](O)[C@H](N)[C@@H]2O)C[C@@H]2O[C@](O)(C[C@@H](O)C[C@@H](O)[C@H](O)CC[C@@H](O)C[C@@H](O)CC(=O)O[C@H]1C)C[C@H](O)[C@H]2C(=O)O [AMPHOTERICIN B]
IC50 (Leishmania amazonensis [1]): 3.2 µM
IC50 (Leishmania amazonensis [2]): 4.92 µM
CC50 at 24 h [3]: 23.1 µM
selectivity ratio [4]: 7.2
selectivity ratio [5]: 4.7
Activity (Leishmania amazonensis [6]): 41%
Activity (Leishmania amazonensis [7]): 84%
Activity (Leishmania amazonensis [8]): Active
Activity [9]: Non-Toxic
Activity (Leishmania amazonensis [10]): Active
Activity [11]: Non-Toxic
Activity [12]: Non-Toxic
Activity (Leishmania amazonensis [14]): Active
Activity (Leishmania amazonensis [15]): Active
